# In the library only some 2.6% were active in any assay of this set; here they are far more common.
# CHT inh – human CHT choline transport inhibition; Q9GZV3; CHT-expressing cells, membrane potential dye, choline response; active compounds read low; B-score at 10 µM; 310,000 compounds, 0.86% hits; AID 488975;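 active = B-score over 3 SD under the library average, and starting fluorescence ratio not unusually high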;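 also: choline stimulus applied at its EC90 after an EC20 pre-addition; B-score computed on integrated fluorescence ratio after choline addition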
# Target sequence (Q9GZV3 whole entry, looked up): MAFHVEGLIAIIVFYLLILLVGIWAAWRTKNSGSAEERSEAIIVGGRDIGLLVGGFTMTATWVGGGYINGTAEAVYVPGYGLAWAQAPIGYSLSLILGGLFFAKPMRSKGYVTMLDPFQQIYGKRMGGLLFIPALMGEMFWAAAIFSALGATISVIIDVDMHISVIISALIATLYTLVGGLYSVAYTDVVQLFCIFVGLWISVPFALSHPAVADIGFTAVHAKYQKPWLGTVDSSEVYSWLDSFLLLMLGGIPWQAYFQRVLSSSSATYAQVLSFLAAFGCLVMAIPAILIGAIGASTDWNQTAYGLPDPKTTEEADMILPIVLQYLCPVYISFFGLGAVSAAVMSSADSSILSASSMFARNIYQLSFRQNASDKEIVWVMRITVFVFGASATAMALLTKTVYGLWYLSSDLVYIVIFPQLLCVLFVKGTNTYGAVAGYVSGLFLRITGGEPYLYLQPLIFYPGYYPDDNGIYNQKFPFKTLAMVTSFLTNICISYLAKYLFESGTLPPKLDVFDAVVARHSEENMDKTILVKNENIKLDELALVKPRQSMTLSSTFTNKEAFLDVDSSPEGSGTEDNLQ
# Cl transport mod – KCC2 (human) Cl- transport modulation. Q9H2X9. KCC2 cells, thallium flux FluoZin-2 fluorescence. B-score of Tl+ flux slope (higher = more flux/activation; lower = inhibition) at 10 µM. 190,000 compounds, 2.2% hits. AID 1456;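 active = thallium flux slope and its plate-corrected score both differing from the plate sample mean at a set confidence after two filtering rounds, in either direction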;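 also: slope of fluorescence scaled to starting intensity during 10 to 20 s after thallium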
# Rad51 HR inh – Rad51 (human) homologous recombination inhibition. Q06609. hRad51 DNA strand exchange, fluorescence dequenching. inhibition, % at 10 µM. 200,000 compounds, 0.085% hits. AID 1385;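 active = inhibition above 40% at the single screening dose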;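 also: 0% = DMSO control wells and 100% = blanks with heterologous ssDNA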
#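 Material: Human Rad51 nucleoprotein filaments preassembled on unlabelled ssDNA | Also added: Labelled 47-mer dsDNA for strand exchange | Dosing: Single dose, 10 µM final compound | Schedule: 30-min compound preincubation and 15-min exchange, both room temperature | Technique: Fluorescence dequenching at 485/520 nm | Measure: Percent inhibition relative to plate controls and blanks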
# CHT PAM – human CHT allosteric activation; Q9GZV3; CHT-expressing cells, membrane potential dye, choline EC20; active compounds read high; LV-AA mutant CHT in HEK293 cells; B-score at 10 µM; 310,000 compounds, 0.49% hits;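 active = initial fluorescence not abnormally high and integrated response B-score, plate-corrected, over 3 SD above library mean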
# CHT inh conf – confirmation of human choline transporter CHT inhibitors; CHT-expressing cells, choline membrane potential dye; LV-to-AA substituted CHT, HEK293 cells; shares compounds with CHT inh; CHT activity remaining % of control (active compounds read low), % at 10 µM; 2,400 compounds, 70% hits; AID 493221;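 active = choline transporter activity left, mean of duplicates at 10 µM, below buffer-only control mean minus 3 SD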;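 also: depolarization triggered by choline at its EC90 following an EC20 pre-addition; 0% = hemicholinium-3 full block and 100% = buffer-only control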
# HEK293 MPD ctr – CHT inhibitor counter-screen hit in parental HEK293 cells; shares compounds with CHT inh; membrane potential dye, choline response; active = decrease or increase beyond buffer ±3SD; membrane potential ratio readout (active if shifted either direction beyond buffer ±3SD; no single direction) at 10 µM; 2,400 compounds, 4% hits; AID 493222;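 also: parental cells lack the transporter so any hit is non-specific; ratio is peak minus trough fluorescence over baseline after EC90 choline challenge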
# An asterisk follows results filed as active; i = inactive; . = no result given.
SMILES,CHT inh,Cl transport mod,Rad51 HR inh,CHT PAM,CHT inh conf,HEK293 MPD ctr
COc1ccccc1N1CCN(c2ccc3ccccc3n2)CC1,i,.,.,i,.,.
COCCN(C(=O)COC(=O)c1cc2ccccc2cc1O)c1c(N)n(Cc2ccccc2)c(=O)[nH]c1=O,i,.,.,i,.,.
CN(C)CCCN(C(=O)c1cc2cc([N+](=O)[O-])ccc2s1)c1nc2cc3c(cc2s1)OCCO3,i,.,.,i,.,.
COc1cccc(C(C(=O)NC(C)(C)C)N(CCC(C)C)C(=O)CCC(=O)Nc2cc(C)on2)c1OC (stereo unspecified),i,1,.,i,.,.
CCc1ccccc1NC(=S)Nn1cnnc1,i,.,.,i,.,.
O=C(Nc1nnc(-c2ccc3c(c2)OCCO3)o1)C1CCCCC1,i,-0.25,5,i,.,.
COc1ccc(-n2sc3c(c2=S)-c2cc(OC)ccc2NC3(C)C)cc1,i,.,-3,i,.,.
Cc1ccc2nc(NC(=O)CN3C(=O)C4CC=CCC4C3=O)sc2c1 (stereo unspecified),-5.2*,0.38,-7,i,i,i
O=C(NCc1ccco1)c1sc(=S)n2c1[nH]c(=O)c1ccccc12,i,.,-10,i,.,.
O=C(N/N=C/c1ccc([N+](=O)[O-])o1)C(O)c1ccccc1 (stereo unspecified),i,-0.093,.,i,.,.
O=C(NCC(c1ccco1)N1CCCCC1)c1cccc(NS(=O)(=O)c2ccc(Br)cc2)c1 (stereo unspecified),-11*,.,.,i,37%*,i
Cc1nnc(C)n1/N=C/c1cc(Br)cc(Br)c1O,-6.8*,.,6,i,34%*,i
CCOC(=O)c1cc[nH]c1CC(=O)NC,i,-0.14,10,i,.,.
CCOc1ccc(Br)cc1S(=O)(=O)N1CCCC1,-5.1*,0.055,-7,i,67%*,i
Cc1cc(N2CCCC2=O)cc(C)c1S(=O)(=O)NCCOc1ccccc1,-5.9*,-0.53,2,i,67%*,-8.4*
Cc1ccc(C(C)NC(=S)NC2CCCCC2)cc1C (stereo unspecified),-12*,.,.,i,22%*,i
CC1(OC(=O)C2CCCC2)C(=O)C=C2C=C(c3ccsc3)N(C(CO)CO)C=C2C1=O (stereo unspecified),i,0.45,-2,i,.,.
Cc1ccc(S(=O)(=O)NC(C)C(=O)Nc2ccc3c(c2)OCO3)cc1 (stereo unspecified),-9*,.,.,i,i,i
Cc1cccc(CN2CCSc3sccc3C2=O)c1,i,-1.3,.,i,.,.
COCc1cc(C)nc(NCCc2ccccc2)c1C#N,i,-2,-1,i,.,.
COc1ccc(-c2cnc3n2CCCCC3)cc1,i,0.032,.,i,.,.
COC(=O)C(C)Sc1nc2c(c(=O)[nH]c(=O)n2C)n1CCC(C)C (stereo unspecified),-5.1*,-1.1,-5,i,40%*,i
CC(NC(=O)NC1CCCCC1)c1ccc2c(c1)OCO2 (stereo unspecified),-6.7*,2,-9,i,66%*,i
CSc1nnc(N2C(=O)C(O)=C(C(=O)c3ccco3)C2c2cccc(Cl)c2)s1 (stereo unspecified),i,.,.,i,.,.
CCOP(=O)(c1ccc(N(C)C)cc1)C(O)c1ccccc1 (stereo unspecified),i,0.13,-2,i,.,.
SMILES,CHT inh,Cl transport mod,Rad51 HR inh,CHT PAM,CHT inh conf,HEK293 MPD ctr
O=C1CS/C(=C/C(=O)c2ccccc2)N1,i,.,7,i,.,.
CC(=O)/C(C#N)=C1\NC(=O)C(Cc2ccc(C)c(Cl)c2)S1 (stereo unspecified),-7*,-2.2,28,i,i,i
O=C1Nc2ccc(F)cc2C12Nc1ccccc1-c1nnc(SCc3ccccc3Cl)nc1O2 (stereo unspecified),-6.1*,.,0,i,i,i
O=C(Nc1ccccc1)c1nnn(Cc2ccccc2)c1NC(=O)C(F)(F)F,-5*,-1.1,-6,i,32%*,i
O=C(CCc1nc2sc3c(c2c(=O)[nH]1)CCCC3)N1CCN(c2ccccc2)CC1,i,.,.,i,.,.
CC(=O)c1cccc(OCC(=O)c2cc(C)n(-c3cc(C)on3)c2C)c1,-5*,0.12,-1,i,63%*,i
COc1ccc(C2CC(c3ccc(Br)cc3)=NN2C(=O)CN2CCCC2)cc1 (stereo unspecified),-7.1*,-0.25,-10,i,56%*,i
CCc1cc(C(=O)COc2ccccc2F)c(O)cc1O,-5.8*,-1.2,-4,i,i,i
Cc1ccc(S(=O)(=O)Nc2cc(-c3nn(C)c(=O)c4ccccc34)ccc2N2CCOCC2)cc1,i,.,-2,i,.,.
CN(C)CCCN(C(=O)c1ccco1)c1nc2c(F)cc(F)cc2s1,i,-0.3,5,i,.,.
CCCCCc1cc(=O)oc2c(C(CCN(CC)CC)c3cc(OC)c(OC)c(OC)c3)c(OC)cc(OC)c12 (stereo unspecified),-5.8*,1.6,-1,i,51%*,i
C=CCNC(=O)c1onc(CSc2ccc(C(C)C)cc2)c1C(=O)O,-5.2*,-1.8,9,i,61%*,i
Nc1nc(SCC(=O)Nc2ccc3c(c2)OCO3)n[nH]1,-5.1*,-0.16,4,i,i,i
CCCNS(=O)(=O)c1cccc(C(=O)NC2CCCc3ccccc32)c1 (stereo unspecified),-12*,-1.2,2,i,20%*,i
CC(NC(=O)c1ccc(OC2CCN(Cc3ccccn3)CC2)cc1)c1ccccc1 (stereo unspecified),-10*,-1.3,18,i,-1.0%*,i
c1ccc(NC2=NCCN2CCCC2CCCC2)cc1,i,.,.,i,.,.
CS(=O)(=O)N(CC(=O)NCCSCc1ccccc1)c1ccccc1,i,-2.7,0,i,.,.
COc1ccc(OCC(=O)N/N=C/C=C/c2ccccc2)cc1,-7.9*,-1.7,25,i,69%*,i
NC(=O)c1nsc(C(=O)N(Cc2ccc(F)cc2)C(C(=O)NC2CCCC2)c2ccco2)c1N (stereo unspecified),-7.9*,.,.,i,i,i
Cc1c(CCCN)c2ccccc2n1Cc1ccccc1,i,.,-9,i,.,.
Cc1c(CN(C)C(=O)CSc2nc(-c3ccco3)cc(C(F)(F)F)n2)cnn1C,-7*,0.25,4,i,69%*,-8.6*

# Assay outcomes: PubChem, several laboratories
